# Source: PubChem BioAssay (several laboratories)
# The list is not random: actives were taken first. Their share in the collection is about 1.8%.
# AI-2 QS mod: modulators of Vibrio harveyi AI-2 quorum sensing system; Vibrio harveyi JMH597 AI-2 luminescence/OD600 ratio, 9 h; active compounds read low; strain lacks LuxN and CqsS sensors; 0 = neutral-control median; activity change, % at 7.5 µM; actives 0.4% (n = 300,000); in the data active means activity change below about -75%, passing the limit was not always enough;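 further: luminescence divided by OD600 gain over 9 h not by final OD600 alone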
# MC4R antag cAMP: antagonists of human melanocortin 4 receptor (MC4R) | inhibition, % at 6.5 µM | P32245 | actives 0.48% (n = 360,000) | MC4R-expressing cells, MTII-stimulated cAMP, LANCE TR-FRET;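 active means inhibition above its plate's cutoff, the mean of tested wells on that plate plus 3 SD, cut at about 29% in these data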;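 further: 0% = Melanotan II alone and 100% = Melanotan II plus saturating MCL0020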
#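 System: U2OS-MC4R stable cell line; Technique: Eu-cAMP/anti-cAMP TR-FRET, emission 671 nm; Repeats: single well per compound; Also added: Melanotan II; Dosing: one concentration, 6.5 µM nominal; Schedule: 30-min compound, 1-h challenge, 1-h detection, room temperature.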
# NTR1 agonist: NTR1 (human) agonism; P30989; NTR1-U2OS beta-arrestin-GFP spot imaging, agonist mode; activation, % at 20 µM; actives 0.17% (n = 330,000);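 active means activation at or above 40% of the spot to cytoplasm intensity ratio, with at least 20 cells analyzed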;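 further: 0% = DMSO without peptide and 100% = 100 nM NTR1 peptide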
# Target sequence (P30989 whole entry, looked up): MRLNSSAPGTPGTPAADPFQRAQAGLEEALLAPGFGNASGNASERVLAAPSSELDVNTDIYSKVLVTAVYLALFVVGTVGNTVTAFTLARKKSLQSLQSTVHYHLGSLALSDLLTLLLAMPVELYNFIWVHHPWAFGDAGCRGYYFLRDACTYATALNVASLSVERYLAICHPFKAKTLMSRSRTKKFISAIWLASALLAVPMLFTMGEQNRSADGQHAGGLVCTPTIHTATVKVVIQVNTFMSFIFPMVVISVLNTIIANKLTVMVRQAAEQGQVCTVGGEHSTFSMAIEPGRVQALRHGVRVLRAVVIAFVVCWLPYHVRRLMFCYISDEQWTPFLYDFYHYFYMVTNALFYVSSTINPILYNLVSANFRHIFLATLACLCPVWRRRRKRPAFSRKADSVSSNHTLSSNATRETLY
# MC4R ag barr: activates human MC4R beta-arrestin recruitment; P32245; U2OS MC4R beta-arrestin complementation, luminescence; percent of melanotan II response, DMSO zero; activation, % at 8.9 µM; actives 0.98% (n = 360,000);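 active means activation above a per-plate cutoff, the mean activation of sample wells on that plate plus 3 SD, cut at about 8% in these data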
# MC4R barr ag: human MC4R beta-arrestin agonism confirmation | AID 602192 | U2OS MC4R beta-arrestin recruitment, luminescence; scaled DMSO 0%, Melanotan II 100% | shares compounds with MC4R ag barr | actives 31% (n = 2,400) | activation, % at 8.9 µM;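 active means mean activation across replicates above the hit cutoff set in the earlier primary screen, cut at about 8% in these data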
# MOR-DOR barr ag: activates mu-delta opioid heterodimer, MC4R agonist counter-screen | shares compounds with MC4R ag barr | U2OS PathHunter beta-arrestin, beta-gal luminescence; percent of deltorphin B response, DMSO zero | activation, % at 9.2 µM | actives 5.8% (n = 2,400) | AID 602194;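 active means mean activation across replicates exceeds the hit threshold derived in the earlier primary screen, cut at about 18% in these data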;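 further: 100% = deltorphin B at 0.9 µM final and 0% = DMSO alone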
# Starred values were filed as active, the others as inactive; · = no result given.
SMILES,AI-2 QS mod,MC4R antag cAMP,NTR1 agonist,MC4R ag barr,MC4R barr ag,MOR-DOR barr ag
O=C(Nc1ccc2c(c1)Cc1ccccc1-2)c1ccc(Br)o1,24,3,3,10*,-1,4
Cc1cccnc1NC(=O)c1cccc(S(=O)(=O)N2CCCc3ccccc32)c1,26,8,1,-1,·,·
COc1ccccc1/C=C/C(=O)OC(C)CN1CCCCC1 (stereo not given),0,-1,0,0,·,·
Cc1ccc(Oc2nnc(-c3ccccc3)cc2C#N)cc1,18,6,5,27*,5,9
COc1ccc(CNCCc2ccc(Cl)cc2)cc1OCc1ccccc1,25,-3,12,16*,24*,11
CCOc1cccc(C(=O)Nc2ccc(NC(=O)c3ccccc3)c(C)c2)c1,3,13,1,0,·,·
CCCCc1nc2sc3c(SCC(=O)NCc4ccco4)ncnc3c2c2c1CCC2,3,16,3,14*,2,4
COC(=O)c1sccc1NC(=O)COc1ccc(F)cc1Cl,8,13,12,10*,2,3
CCOc1ccc(C(=O)Nc2ccc(NC(=O)c3ccco3)c(Cl)c2)cc1Cl,13,-8,17,36*,3,19*
CC(=O)c1nn(-c2cccc(Br)c2)cc1C(=O)c1ccco1,17,1,1,-2,·,·
Cc1ccc(SCC(=O)Nc2ccc(C(=O)Nc3ccc(O)cc3)cc2)cc1,20,-5,0,11*,1,1
Cc1cc(F)cc(-c2cc(C(=O)NCC3CCCCC3)[nH]n2)c1,·,-3,·,13*,0,5
Cc1cc(C)cc(OCC(=O)Nc2ccccc2C(=O)NCc2ccco2)c1,12,-1,3,31*,1,5
CC/C(=N/Nc1cccc(Cl)c1)c1cnnc(SC)n1,13,-7,5,0,·,·
O=C(/C=C/c1cccs1)c1ccc(NC(=O)c2cccc(Br)c2)cc1,3,8,5,3,·,·
O=C(OCc1ccc(Br)cc1)c1ccncc1,-2,-6,0,0,·,·
Cc1cccc2sc(NC(=O)C3CCCN(S(=O)(=O)c4cccc5nonc45)C3)nc12 (stereo not given),25,6,4,9.9*,3,7
CCOc1ccc(NS(=O)(=O)c2ccc(SC)cc2)cc1,-12,3,2,11*,0,7
O=c1[nH]cc(O)c(=O)[nH]1,2,-1,5,0,·,·
COc1ccc(CNC(=O)CCC(=O)Nc2nnc(C(F)(F)F)s2)cc1,17,2,-1,-1,·,·
Cc1ccc(-c2cc(C(=O)N/N=C/c3c(C)nn(C)c3C)c3ccccc3n2)cc1C,18,10,12,11*,9.3*,4
CC(C)(C)c1ccc(S(=O)(=O)N2CCN(CC(O)CN3CCOCC3)CC2)cc1 (stereo not given),·,-1,1,-1,·,·
Cn1c(=O)c(C(=O)NNC(=O)c2cccc(Cl)c2)c(O)c2ccccc21,8,7,5,9.8*,2,6
CN(CC(=O)N(C)CC(=O)Nc1c(Cl)cccc1Cl)Cc1ccc(Br)s1,·,6,0,-1,·,·
CC1CC(Nc2ccccc2)c2ccccc2N1C(=O)c1ccco1 (stereo not given),9,-3,-1,3,·,·
SMILES,AI-2 QS mod,MC4R antag cAMP,NTR1 agonist,MC4R ag barr,MC4R barr ag,MOR-DOR barr ag
CC(/C=C/C=C/c1ccccc1)=N/NC(=O)CNc1ccccc1C,12,-14,1,14*,29*,10
O=C(O)CNC(=O)C(c1ccccc1)c1ccccc1,11,4,0,-1,·,·
Cc1ccccc1C(=O)NNC(=O)CCCCC(=O)NNC(=O)c1ccccc1C,9,-2,-2,0,·,·
CCCCCCCNC(=O)C1(CC2CC(c3ccc(Cl)cc3)=NO2)CCNCC1 (stereo not given),-13,8,4,9.7*,24*,15
Cc1csc(NC(=O)c2ccc3nc[nH]c3c2)n1,11,4,2,2,·,·
Cc1cc(=O)[nH]c(SCC(=O)Nc2nc3ccccc3s2)n1,29,5,0,-2,·,·
COCCN(C(=O)COC(=O)CSc1ccc(Cl)cc1)c1c(N)n(Cc2ccccc2)c(=O)[nH]c1=O,18,2,1,-1,·,·
O=c1oc(-c2ccccc2)c(-c2ccccc2)c2ccccc12,·,5,·,-1,·,·
O=S(=O)(Nc1ccc(-c2ccccc2)cc1)c1ccccc1,·,5,·,14*,6,7
O=C(/C(=N/N=C/c1ccc(O)c(O)c1)c1ccccc1)c1ccccc1,74,17,6,10*,3,11
N#Cc1c(-c2ccco2)cc(C2CC2)nc1SCC(=O)c1ccccc1,5,1,3,18*,8,4
COc1ccc(-c2cc(NC(C)=O)c3ncc(-c4ccccc4)n3c2)cc1OC,·,-4,·,5,·,·
COc1ccc(/C=N/NC(=S)Nc2cc(C(F)(F)F)ccc2Cl)cc1,-2,-8,1,24*,2,4
CCCOc1ccc(C(F)(F)F)cc1NC(=O)CCc1c(C)noc1C,·,-2,0,0,·,·
COc1cc2nc(N3CCN(c4cc(C)ccc4C)CC3)nc(N)c2cc1OC,51,7,8,12*,9.8*,21*
CC(CCc1ccccc1)NC(=O)CN1CCOc2ccccc21 (stereo not given),17,3,-2,0,·,·
CC(=O)Nc1ccc(OCCC[n+]2ccccc2)cc1,16,-1,-1,-2,·,·
COc1ccc2c(c1OC)C(=O)N1C2SC(C)(C)[C@H]1C(=O)NCC(C)C (stereo not given in full),8,4,0,-1,·,·
N/C(=N\OC(=O)CSc1ccccc1)c1ccccn1,17,-6,1,1,·,·
COc1ccc(-c2nc(C(N)=O)c3[nH]c(=O)n(-c4cccc(Cl)c4)c3n2)cc1OC,26,-3,·,13*,11*,12
COc1cc(OC)cc(C(=O)NNc2nc3cc4c(cc3s2)OCO4)c1,-18,9,3,-1,·,·
O=C(Cc1coc2ccc3ccccc3c12)N1CCN(c2ncccn2)CC1,6,2,0,-1,·,·
O=C(CNc1cccc(F)c1)N1CCc2ccccc2C1,5,3,0,4,·,·
